Active and inactive are the calls of the source. No cut-off for these calls is given here.
Assays:
[1] = system: SW-620; assay: Antitumor activity against human SW620 cells xenografted in nude athymic rat assessed as proportion of 4N DNA content in tumor cells at 25 mg/kg/day, iv for 1 to 5 consecutive days by flow cytometry analysis relative to control; format: functional; settings: time 1-5 day
In short: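 Nude rats with SW620 xenografts (0.5-1 cm3) were given vehicle or AZD1152 at 25 mg/kg/d as an i.v. bolus once daily on days 1-4. Subgroups (n = 3) were killed on days 0, 5, 9, 12, 16 and 19. Disaggregated tumors were analyzed by flow cytometry for PhH3 (% of control) and for 4N and >4N DNA (fold over control).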

[2] = system: SW-620; assay: Antitumor activity against human SW620 cells xenografted in Swiss nude mouse assessed as reduction in proportion of PhH3-positive cells within the G2-M phase at 70 mg/kg/day, sc measured over 48 hrs by flow cytometry analysis; format: functional, organism-based
In short: (§1)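 Male nude mice with palpable s.c. SW620 tumors (n = 4/group) received AZD1152 (0.5-150 mg/kg/d) or vehicle by constant 48-h s.c. mini-pump infusion. Tumors were then excised, fixed and disaggregated. Flow cytometry with propidium iodide gave DNA content (2N, 4N, >4N), and rabbit anti-PhH3 with fluorescein anti-rabbit IgG gave PhH3-positive cells (%).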

[3] = system: A549; assay: Antitumor activity against human A549 cells xenografted in immunodeficient Swiss athymic mouse assessed as maximum inhibition of tumor volume at 150 mg/kg/day, sc for 48 hrs on days 13 to 15 and measured on day 26 relative to control; format: functional; settings: A549, 336 h, time 14 day
In short: (§2)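 Male Swiss athymic nude mice, 8-12 wk; tumor cells (1×10^6-1×10^7, 50:50 Matrigel) implanted s.c. on flank. Randomized (n = 8-11) at 0.2-0.5 cm3. AZD1152 in Tris buffer pH 9, or vehicle (0.3 mol/L Tris), by 48-h s.c. osmotic mini-pump infusion (two 24-h pumps in sequence). Caliper volumes up to 3×/week; growth inhibition from change in control vs treated volume; one-tailed t test.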

[4] = system: SW-620; assay: Antitumor activity against human SW620 cells xenografted in Swiss nude mouse assessed as inhibition in PhH3 level at 0.5 mg/kg/day, sc measured over 48 hrs by flow cytometry analysis relative to control; format: functional; in short: as §1
[5] = system: HL-60; assay: Antitumor activity against human HL-60 cells xenografted in immunodeficient Swiss athymic mouse assessed as maximum inhibition of tumor volume at 150 mg/kg/day, sc for 48 hrs on days 16 to 18 and measured on day 18 relative to control; format: functional; settings: HL-60, 72 h, time 3 day; in short: as §2
[6] = system: SW-620; assay: Antitumor activity against human SW620 cells xenografted in immunodeficient Swiss athymic mouse assessed as inhibition of tumor volume at 10 mg/kg/day, sc for 48 hrs on days 7 to 9 and measured on day 23 relative to control; format: functional; settings: SW-620, 408 h, time 17 day; in short: as §2
[7] = system: SW-620; assay: Antitumor activity against human SW620 cells xenografted in nude athymic rat assessed as most affect in leukocyte population at 25 mg/kg/day, iv for 4 consecutive days by flow cytometric analysis; format: functional, organism-based; settings: time 4.0 day
[8] = system: SW-620; assay: Antitumor activity against human SW620 cells xenografted in immunodeficient Swiss athymic mouse assessed as inhibition of tumor volume at 150 mg/kg/day, sc for 48 hrs on days 7 to 9 and measured on day 23 relative to control; format: functional; settings: SW-620, 408 h, time 17 day; in short: as §2
[9] = system: SW-620; assay: Antitumor activity against human SW620 cells xenografted in nude athymic rat assessed as reduction in total cellular content at 25 mg/kg/day, iv for 4 consecutive days and measured on 5 day by H&E staining based immunohistochemistry analysis; format: functional, organism-based
In short: (§3)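 Nude rats bearing SW620 tumors were dosed i.v. with AZD1152 at 25 mg/kg/d or with vehicle on days 1-4. Subgroups (n = 3) were killed at set days. Tumor and bone marrow sections were H&E-stained and examined histologically.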

[10] = system: Calu-6; assay: Antitumor activity against human Calu-6 cells xenografted in immunodeficient Swiss athymic mouse assessed as maximum inhibition of tumor volume at 150 mg/kg/day, sc for 48 hrs on days 20 to 22 and measured on day 29 relative to control; format: functional; settings: Calu-6, 240 h, time 10 day; in short: as §2
[11] = system: SW-620; assay: Antitumor activity against human SW620 cells xenografted in nude athymic rat assessed as larger multinucleated tumor cells at 25 mg/kg/day, iv for 4 consecutive days and measured on 9 day by H&E staining based immunohistochemistry analysis; format: functional, organism-based; in short: as §3
[12] = system: SW-620; assay: Antitumor activity against human SW620 cells xenografted in immunodeficient Swiss athymic mouse assessed as maximum inhibition of tumor volume at 25 mg/kg/day, iv for 3 days on days 6 to 8 and measured on day 13 relative to control; format: functional; settings: SW-620, 192 h, time 8 day
In short: (§4)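 Male Swiss nude mice bearing s.c. flank SW620 xenografts (cells in Matrigel), randomized (n = 8-11) at 0.2-0.3 cm3. AZD1152 in Tris buffer pH 9, or vehicle, given as a once-daily i.v. or i.p. bolus. Caliper volumes up to 3×/week; inhibition from change in control vs treated volume; one-tailed t test.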

[13] = system: SW-620; assay: Antitumor activity against human SW620 cells xenografted in Swiss nude mouse assessed as reduction in PhH3 at Ser10 residue at 70 mg/kg/day, sc over 48 hrs by immunohistochemistry analysis; format: functional, organism-based
In short: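 Male nude mice bearing SW620 tumors (n = 4/group) had 48-h s.c. mini-pump infusion of AZD1152 (70 mg/kg/d) or vehicle. Excised tumor sections were stained with H&E, or immunostained for PhH3 Ser10 with rabbit polyclonal antibody, HRP-polymer detection and hematoxylin counterstain.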

[14] = system: SW-620; assay: Antitumor activity against human SW620 cells xenografted in immunodeficient Swiss athymic mouse assessed as maximum inhibition of tumor volume at 25 mg/kg/day, ip for 4 days on days 6 to 9 and measured on day 13 relative to control; format: functional; settings: SW-620, 192 h, time 8 day; in short: as §4
[15] = system: SW-620; assay: Antitumor activity against human SW620 cells xenografted in nude athymic rat assessed as atrophy in bone marrow at 25 mg/kg/day, iv for 4 consecutive days and measured on 5 day by H&E staining based immunohistochemistry analysis; format: functional, organism-based; in short: as §3
[16] = system: SW-620; assay: Antitumor activity against human SW620 cells xenografted in nude athymic rat assessed as suppression in PhH3 at 25 mg/kg/day, iv for 4 consecutive days and measured during dosing period (days 1 to 4) by flow cytometry analysis relative to control; settings: time 1 to 4 day
[17] = system: SW-620; assay: Antitumor activity against human SW620 cells xenografted in immunodeficient Swiss athymic mouse assessed as maximum inhibition of tumor volume at 10 mg/kg/day, sc for 48 hrs on days 7 to 9 and measured on day 10 relative to control; format: functional; settings: SW-620, 96 h, time 4 day; in short: as §2
[18] = system: A549; assay: Antitumor activity against human A549 cells xenografted in immunodeficient Swiss athymic mouse assessed as maximum inhibition of tumor volume at 25 mg/kg/day, sc for 48 hrs on days 13 to 15 and measured on day 15 relative to control; format: functional; settings: A549, 72 h, time 3 day; in short: as §2
[19] = system: COLO 205; assay: Antitumor activity against human COLO 205 cells xenografted in immunodeficient Swiss athymic mouse assessed as maximum inhibition of tumor volume at 150 mg/kg/day, sc for 48 hrs on days 5 to 7 and measured on day 18 relative to control; format: functional; settings: COLO 205, 336 h, time 14 day; in short: as §2

Question: Which results are given for `CCN(CCCOc1ccc2c(Nc3cc(CC(=O)Nc4cccc(F)c4)[nH]n3)ncnc2c1)CCOP(=O)(O)O` [BARASERTIB]?
Answer: Activity [1]: 60%; Activity [2]: Active; inhibition in vivo at 150 mg/kg/day [3]: 79%; inhibition in vivo at 0.5 mg/kg/day [4]: 52%; inhibition in vivo at 150 mg/kg/day [5]: > 100%; inhibition in vivo at 10 mg/kg/day [6]: 28%; Activity [7]: Active; inhibition in vivo at 150 mg/kg/day [8]: 87%; Activity [9]: Active; inhibition in vivo at 150 mg/kg/day [10]: 67%; Activity [11]: Active; inhibition in vivo at 25 mg/kg/day [12]: 91%; Activity [13]: Active; inhibition in vivo at 25 mg/kg/day [14]: 65%; Activity [15]: Active; Activity [16]: ~40%; inhibition in vivo at 10 mg/kg/day [17]: 55%; inhibition in vivo at 25 mg/kg/day [18]: 74%; inhibition in vivo at 150 mg/kg/day [19]: > 100%

Reference: ChEMBL document CHEMBL5715941, “AZD1152, a selective inhibitor of Aurora B kinase, inhibits human tumor xenograft growth by inducing apoptosis” (Clin Cancer Res, 2007)
